Source: ChEMBL document CHEMBL2440035, “Azetidines and spiro azetidines as novel P2 units in hepatitis C virus NS3 protease inhibitors” (Bioorg Med Chem Lett, 2013)

Columns and labels:
CCRF-CEM = experiment: Cytotoxicity against human CEM cells; assay type: cell-based
Summary of the method: (§1)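 Cytotoxicity was profiled in three cell types: primary human peripheral blood mononuclear (PBM) cells, CEM (a human T-cell-derived line) and Vero (African green monkey kidney epithelial cells).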

Hepatitis C virus = experiment: Antiviral activity against Hepatitis C virus infected in human HuH7 cells assessed as viral RNA replication; assay type: functional, organism-based, Hepacivirus hominis; details: Huh-7
Summary of the method: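 Subgenomic HCV replicon in Huh7 cells; inhibition of HCV RNA replication measured by extraction and amplification of HCV RNA. Each concentration run in triplicate and reported as mean; EC50 derived.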

Huh-7 = experiment: Cytotoxicity against human HuH7 cells; assay type: cell-based
Summary of the method: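 Huh7 cytotoxicity measured together with the replicon antiviral assay, by extraction and amplification of ribosomal RNA. Each concentration run in triplicate and reported as mean.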

Vero = experiment: Cytotoxicity against african green monkey Vero cells; assay type: cell-based; details: chlorocebus sabaeus; summary of the method: as §1
PBMC = experiment: Cytotoxicity against human PBMC; assay type: cell-based; summary of the method: as §1

CCCC(NC(=O)C1N(C(=O)[C@@H](NC(=O)C2CCCCC2)C(C)(C)C)CC12Cc1ccccc1C2)C(=O)C(=O)NC1CC1 (stereo partly drawn) gave a CC50 (CCRF-CEM) of 22 µM, an EC50 (Hepatitis C virus) greater than 10 µM and an EC90 (Hepatitis C virus) greater than 10 µM. The CC50 (Huh-7) was 10 µM, the CC50 (Vero) was 43 µM and the CC50 (PBMC) was 31 µM.
CCCC(NC(=O)C1CCN1C(=O)[C@@H](NC(=O)[C@@H](NC(=O)c1cnccn1)C1CCCCC1)C(C)(C)C)C(=O)C(=O)NCCF (stereo partly drawn) was tested, and the CC50 (CCRF-CEM) was 52 µM, the EC50 (Hepatitis C virus) was greater than 10 µM and the EC90 (Hepatitis C virus) was greater than 10 µM. The CC50 (Huh-7) was greater than 10 µM, the CC50 (Vero) was greater than 100 µM and the CC50 (PBMC) was 80 µM.
CCCC(NC(=O)C1N(C(=O)[C@@H](NC(=O)Nc2ccccc2)C(C)(C)C)CC12Cc1ccccc1C2)C(=O)C(=O)NC1CC1 (stereo partly drawn) gave an EC50 (Hepatitis C virus) greater than 10 µM, an EC90 (Hepatitis C virus) greater than 10 µM and a CC50 (Huh-7) greater than 10 µM. It also gave a CC50 (Vero) of 46 µM and a CC50 (PBMC) of 15 µM.
CC(C)(C)[C@H](NC(=O)[C@@H](NC(=O)c1cnccn1)C1CCCCC1)C(=O)N1CC2(Cc3ccccc3C2)C1C(=O)NC(CC1CC1)C(=O)C(=O)NC1CC1 (stereo partly drawn) showed a CC50 (CCRF-CEM) of 14 µM, an EC50 (Hepatitis C virus) of 0.8 µM and an EC90 (Hepatitis C virus) of 1.5 µM. The CC50 (Vero) was greater than 100 µM and the CC50 (PBMC) was 12 µM.
CCCC(NC(=O)C1CCN1C(=O)[C@@H](NC(=O)[C@@H](NC(=O)c1cnccn1)C1CCCCC1)C(C)(C)C)C(=O)C(=O)NC1CC1 (stereo partly drawn) gave a CC50 (CCRF-CEM) greater than 100 µM, an EC50 (Hepatitis C virus) greater than 10 µM and an EC90 (Hepatitis C virus) greater than 10 µM. It also gave a CC50 (Huh-7) greater than 10 µM, a CC50 (Vero) greater than 100 µM and a CC50 (PBMC) greater than 100 µM.
